Reference: publication PMC3382723 (The Journal of General Physiology, 2012)
“And” between values parts separate entries of the source, which are not always exact repeats. Equal values may be shown once. Read-outs that look alike come from different tables or passages of the source.

How the values were obtained:
[1] = tested on: Kv7.2/Kv7.3(EEE) mutant channels; assay: Activation model fitted to the DiC8-PI; format: cell-based
Summary of the method: (§1)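 A binding/gating scheme was fitted to mean inside-out patch Popen–concentration data for the water-soluble PI(4,5)P2 analog: Kv7.2/Kv7.3 from 20–49 patches, Kv7.2/Kv7.3(EEE) from 8–13 patches. The scheme has two pairs of independent high-affinity (K3, Kv7.3) and low-affinity (K2, Kv7.2) sites and three open states (E3, E2, E1). Occupancies follow mass action with microscopic reversibility. Popen is the sum of the open-state occupancies.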

[2] = tested on: homomeric Kv7(EEE) channels; details: expressed as homomers; ref Hernandez et al., 2008; cited from earlier work
homomeric Kv7.2 channels [3] = target: T1, homomeric Kv7.2 channels (Homo sapiens, UniProt O43526); details: ref Li et al., 2005; cited from earlier work
T1 sequence (O43526 whole entry): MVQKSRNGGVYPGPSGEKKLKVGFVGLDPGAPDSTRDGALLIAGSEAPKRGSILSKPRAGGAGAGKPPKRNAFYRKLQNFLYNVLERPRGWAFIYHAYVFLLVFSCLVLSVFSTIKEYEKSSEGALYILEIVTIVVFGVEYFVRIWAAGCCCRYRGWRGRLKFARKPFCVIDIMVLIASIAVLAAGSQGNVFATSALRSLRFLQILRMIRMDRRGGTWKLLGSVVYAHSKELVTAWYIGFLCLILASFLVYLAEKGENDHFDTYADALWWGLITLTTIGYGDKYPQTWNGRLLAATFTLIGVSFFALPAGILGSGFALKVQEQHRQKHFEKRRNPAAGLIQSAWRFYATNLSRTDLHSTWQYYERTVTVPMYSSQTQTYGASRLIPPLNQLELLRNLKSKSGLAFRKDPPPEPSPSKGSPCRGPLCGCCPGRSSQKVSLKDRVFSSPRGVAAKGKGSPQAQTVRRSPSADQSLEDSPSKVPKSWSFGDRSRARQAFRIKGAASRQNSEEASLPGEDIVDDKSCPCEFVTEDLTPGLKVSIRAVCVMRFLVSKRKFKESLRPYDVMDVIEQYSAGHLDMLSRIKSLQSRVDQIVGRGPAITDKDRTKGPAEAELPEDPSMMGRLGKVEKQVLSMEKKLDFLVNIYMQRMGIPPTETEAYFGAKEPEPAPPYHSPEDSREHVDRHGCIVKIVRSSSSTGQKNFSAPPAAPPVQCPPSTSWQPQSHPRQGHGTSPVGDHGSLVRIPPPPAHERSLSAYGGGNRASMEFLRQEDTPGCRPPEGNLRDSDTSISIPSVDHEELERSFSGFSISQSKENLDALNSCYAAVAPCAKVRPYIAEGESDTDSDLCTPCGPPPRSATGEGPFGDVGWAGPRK

homomeric Kv7.2 channels [4] = target: T1, homomeric Kv7.2 channels; assay: DiC8-PI; format: cell-based; details: single-component Hill fit
Summary of the method: (§2)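 HM1-CHO cells (human M1 receptor) were transiently transfected with human Kv7.2 or Kv7.3 A315T, plus EGFP. Excised inside-out patches were held at 0 mV, 22°C, with 0.1 µM ATPγS in the pH 7.2 KCl bath. The PI(4,5)P2 analog was applied in incremental concentrations. Popen was corrected for channel number. Single-component Hill fit. n = 7–19 patches (Kv7.2) and 7–15 patches (Kv7.3T).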

Kv7.2/Kv7.3 channels = assay: Activation model fitted to the DiC8-PI; format: cell-based, human
Summary of the method: as §1

[5] = target: heteromeric Kv7.2/Kv7.3(EEE) channels (Homo sapiens, UniProt O43525+O43526, K462E/K469E/R471E); assay: DiC8-PI; format: cell-based; details: single-component fit
heteromeric Kv7.2/Kv7.3(EEE) channels, sequence (O43525 whole entry K462E/K469E/R471E, the tested form may be a part): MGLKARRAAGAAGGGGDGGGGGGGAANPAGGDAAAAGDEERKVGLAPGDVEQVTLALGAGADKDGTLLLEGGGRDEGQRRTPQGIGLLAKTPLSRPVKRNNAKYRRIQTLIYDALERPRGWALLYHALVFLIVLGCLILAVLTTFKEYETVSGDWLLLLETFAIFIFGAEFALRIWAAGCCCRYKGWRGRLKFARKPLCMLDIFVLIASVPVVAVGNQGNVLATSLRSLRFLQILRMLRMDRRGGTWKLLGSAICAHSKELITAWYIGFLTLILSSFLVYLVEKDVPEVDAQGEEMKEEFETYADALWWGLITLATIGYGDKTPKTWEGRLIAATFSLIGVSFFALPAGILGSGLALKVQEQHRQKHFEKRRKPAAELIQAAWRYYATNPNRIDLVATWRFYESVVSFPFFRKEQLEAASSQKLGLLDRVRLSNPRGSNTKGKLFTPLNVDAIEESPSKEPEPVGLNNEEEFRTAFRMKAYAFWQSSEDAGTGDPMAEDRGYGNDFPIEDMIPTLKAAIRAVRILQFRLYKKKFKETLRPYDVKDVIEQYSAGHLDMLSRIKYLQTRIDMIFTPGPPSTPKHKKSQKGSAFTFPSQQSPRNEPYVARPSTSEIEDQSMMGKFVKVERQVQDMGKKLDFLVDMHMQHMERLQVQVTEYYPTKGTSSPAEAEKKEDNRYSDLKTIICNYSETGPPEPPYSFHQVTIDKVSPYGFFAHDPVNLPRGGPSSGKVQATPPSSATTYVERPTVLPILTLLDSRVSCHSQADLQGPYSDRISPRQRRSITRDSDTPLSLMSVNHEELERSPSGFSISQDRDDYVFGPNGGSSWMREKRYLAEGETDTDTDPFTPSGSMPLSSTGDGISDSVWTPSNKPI
heteromeric Kv7.2/Kv7.3(EEE) channels, sequence (O43526 whole entry, the tested form may be a part): as the sequence (O43526 whole entry) above
Summary of the method: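 CHO cells expressing WT Kv7.2 with Kv7.3 […]. Excised inside-out patches were held at 0 mV, 22°C, in 165 mM KCl, 5 mM HEPES, 10 mM EGTA, pH 7.2, with 0.1 µM ATPγS. The PI(4,5)P2 analog was applied in incremental concentrations by fast piezo microperfusion. Popen was taken over the last 20 s and corrected for channel number. n = 8–13 patches.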

homomeric Kv7.3 channels = details: ref Li et al., 2005; cited from earlier work
[6] = target: heteromeric Kv7.2/7.3 channels (Homo sapiens, UniProt O43525+O43526); assay: DiC8-PI; format: cell-based
heteromeric Kv7.2/7.3 channels, sequence (O43525 whole entry, the tested form may be a part): as the sequence (O43525 whole entry K462E/K469E/R471E, the tested form may be a part) above, with E462K, E469K, E471R counted along it
heteromeric Kv7.2/7.3 channels, sequence (O43526 whole entry, the tested form may be a part): as the sequence (O43526 whole entry) above
Summary of the method: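 CHO cells stably cotransfected with human Kv7.2 and Kv7.3. Patches at 22 ± 0.5°C were excised inside-out and held at 0 mV. Bath was 165 mM KCl, 5 mM HEPES, 10 mM EGTA, pH 7.2, with 0.1 µM ATPγS. The PI(4,5)P2 analog was given by piezo microperfusion, rising from 0.1 to 300 µM, 30 s–2 min per step. Popen was taken over the last 20 s, corrected for channel number, with control subtracted. 11–29 patches per concentration. Weighted two-component Hill fit, shared nH.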

[7] = tested on: coexpressed Kv7.2 and Kv7.3 subunits; details: ref Li et al., 2005; cited from earlier work
[8] = tested on: concatenated Kv7.2-7.3 channels; assay: DiC8-PI; format: cell-based; details: n = 9-21
Summary of the method: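 HM1-CHO cells were transiently transfected with concatenated Kv7.2-7.3 cDNA plus an EGFP plasmid using Lipofectamine 2000. Inside-out patches at 0 mV and 22°C, in 165 mM KCl/HEPES/EGTA bath, pH 7.2, with 0.1 µM ATPγS. Stepwise PI(4,5)P2 analog, 0.1–300 µM, by fast perfusion. Popen was taken over the last 20 s and corrected for channel number. n = 9–21 patches per concentration.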

[9] = target: T2, homomeric Kv7.3^T (A315T) channels (Homo sapiens, UniProt O43525, A315T); assay: DiC8-PI; format: cell-based; details: single-component Hill fit
T2 sequence (O43525 1-872 A315T): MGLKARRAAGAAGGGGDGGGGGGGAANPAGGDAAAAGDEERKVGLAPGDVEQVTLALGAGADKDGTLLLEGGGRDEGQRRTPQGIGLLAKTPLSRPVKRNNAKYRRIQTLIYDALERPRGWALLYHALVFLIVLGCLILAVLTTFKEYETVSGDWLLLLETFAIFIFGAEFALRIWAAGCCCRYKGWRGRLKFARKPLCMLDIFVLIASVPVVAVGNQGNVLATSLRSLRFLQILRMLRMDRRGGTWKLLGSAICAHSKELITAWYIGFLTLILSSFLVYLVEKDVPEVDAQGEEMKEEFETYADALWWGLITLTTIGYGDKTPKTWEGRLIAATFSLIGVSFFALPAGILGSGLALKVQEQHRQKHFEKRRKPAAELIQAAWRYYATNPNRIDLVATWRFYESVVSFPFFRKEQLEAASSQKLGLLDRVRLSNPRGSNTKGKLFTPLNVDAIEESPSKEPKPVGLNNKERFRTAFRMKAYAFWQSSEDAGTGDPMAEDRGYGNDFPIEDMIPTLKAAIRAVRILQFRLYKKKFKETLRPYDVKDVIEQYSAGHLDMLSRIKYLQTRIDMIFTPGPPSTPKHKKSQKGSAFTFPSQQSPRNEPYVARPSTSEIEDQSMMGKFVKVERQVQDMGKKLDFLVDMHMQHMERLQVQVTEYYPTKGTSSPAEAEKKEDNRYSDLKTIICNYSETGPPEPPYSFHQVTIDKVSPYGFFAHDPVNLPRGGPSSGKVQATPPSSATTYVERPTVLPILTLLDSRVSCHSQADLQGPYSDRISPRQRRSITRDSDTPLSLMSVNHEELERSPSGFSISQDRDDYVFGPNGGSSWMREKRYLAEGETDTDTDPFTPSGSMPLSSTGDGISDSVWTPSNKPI
Summary of the method: as §2

[10] = tested on: concatemeric Kv7.2/Kv7.3 dimer; details: ref Hadley et al., 2003; cited from earlier work
[11] = tested on: coexpressed Kv7.2 and Kv7.3; details: cited from earlier work
[12] = patches with only a single active channel

Structure (SMILES): CCCCCCCC(=O)OC[C@H](COP(=O)(O)O[C@@H]1[C@H](O)[C@H](O)[C@@H](OP(=O)(O)O)[C@H](OP(=O)(O)O)[C@H]1O)OC(=O)CCCCCCC [DiC8-PI(4,5)P2, dioctanoylphosphatidyl-4,5-bisphosphate]
- E1 ([1]; model 4 free fit): 0.89 ± 0.43
- E2 ([1]; model 4 free fit): 0.00
- E3 ([1]; model 4 free fit): 0.04 ± 0.14
- Po (max) ([1]; model 4 free fit): 0.47
- maximum open probability Po3 (both Kv7.3 sites occupied) ([1]; model 4 prediction, at 10 µM): 0.027
- Kd ([1]; read-out: K3, model 4 free fit): 0.94 µM
- fold less sensitive than WT channels [2]: > 100 fold
- Hill slope (homomeric Kv7.2 channels [3]): 0.97
- Hill coefficient nH (homomeric Kv7.2 channels [4]): 0.76 ± 0.08
- EC50 (homomeric Kv7.2 channels [4]; 0 mV): 76.2 µM and 76 µM
- Po (max) (Kv7.2/Kv7.3 channels; model 4): 0.82
- E1, gating equilibrium constant (Kv7.2/Kv7.3 channels; model 4, all four sites occupied): 4.42 ± 0.61
- E2, gating equilibrium constant (Kv7.2/Kv7.3 channels; model 4, two high- and one low-affinity site occupied): 0.46 ± 0.39
- E3, gating equilibrium constant (Kv7.2/Kv7.3 channels; model 4, two high-affinity sites occupied): 0.26 ± 0.07
- concentration at which Po3 peaks (Kv7.2/Kv7.3 channels; model 4 prediction): around 7 µM
- peak open probability Po3 (only Kv7.3 subunits bound) (Kv7.2/Kv7.3 channels; model 4 prediction, around 7 µM): 0.145
- Hill coefficient nH [5]: 1.1 ± 0.1
- EC50 ([5]; maximum Popen undetermined): 265 ± 74 µM
- EC50 (homomeric Kv7.3 channels): 2.6 µM
- Hill slope (homomeric Kv7.3 channels): 1.33
- Popen(max1) ([6]; component 1, single- and pauci-channel patches, 0 mV): 0.2 ± 0.0073 and ~0.2
- Popen(max2) ([6]; component 2, single- and pauci-channel patches, 0 mV): 0.6 ± 0.0012
- Hill coefficient ([6]; constrained the same for both components, single- and pauci-channel patches): 1.4 ± 0.06 and ~1.4
- Popen at full opening ([6]; higher ligand concentrations, 0 mV): ~0.8
- partial channel opening, % of the maximum Popen ([6]; low concentrations, binding to Kv7.3 subunit): ~25%
- Hill coefficient nH [6, 12]: 1.6 ± 0.36
- Popen(max1) [6, 12]: 0.28 ± 0.045
- Popen(max2) [6, 12]: 0.61 ± 0.0074
- factor between apparent affinities of high- and low-affinity sites ([6]; two-component curves): about 60
- EC50 [7]: 40 µM
- concentration-response curve compared with K2/3-CHO cells [8]: very similar biphasic
- Hill coefficient nH [9]: 0.95 ± 0.2
- EC50 ([9]; 0 mV): 3.6 ± 1 µM

Structure (SMILES): CC[N+](CC)(CC)CC [TEA, tetraethylammonium]
- Hill slope of TEA inhibition [10]: 0.97 ± 0.12
- Hill slope of TEA inhibition ([11]; ref Shapiro et al. [2000]): 0.58
- Hill slope of TEA inhibition ([11]; single binding site equation, ref Hadley et al., 2003): 0.98 ± 0.02
